Reference: ChEMBL document CHEMBL1255333, “Comparison of the in vitro efficacies of moxifloxacin and amoxicillin against Listeria monocytogenes” (2008)
Activity calls are given as the source filed them.

Key:
Listeria monocytogenes [1] = experiment: Antibacterial activity against extracellular Listeria monocytogenes EGDe assessed as reduction in bacterial count at four times of MIC after 24 hrs by time-kill study; assay type: functional, organism-based
Method in brief: (§1)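 EGDe inoculum of 5 x 10^8 bacteria in Mueller-Hinton broth at 37°C. Antibiotic was added at 1x, 4x, 8x or 400x MIC. Counts were done in triplicate at set times by plating serial 10-fold dilutions on BHI agar, with or without 2 µg/ml moxifloxacin, for 48 h. Results are CFU/ml, means ± SE of three experiments. Bactericidal was defined as a >3-log10 drop at 24 h.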

Listeria monocytogenes [2] = experiment: Antibacterial activity against intracellular Listeria monocytogenes EGDe infected in bone marrow-derived BALB/c mouse macrophage assessed as reduction in the formation of filopodium-like projections at >= MIC after 48 hrs by microscopy; assay type: functional, organism-based
Listeria monocytogenes [3] = experiment: Antibacterial activity against extracellular Listeria monocytogenes EGDe at four times of MIC by time-kill study; assay type: functional, organism-based; method in brief: as §1
Listeria monocytogenes [4] = experiment: Antibacterial activity against intracellular Listeria monocytogenes EGDe infected in bone marrow-derived BALB/c mouse macrophage assessed as reduction in bacterial count at four-eitght times of MIC after 3 hrs; assay type: functional, organism-based
Method in brief: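 Bone marrow macrophages from BALB/c mice (7-8 weeks) were differentiated for 7 days in RPMI 1640 with 10% decomplemented FCS and 10% L-cell medium, at 37°C and 10% CO2. Cells at 3 x 10^5/ml were infected for 15 min at a bacteria:macrophage ratio of 10:1, washed, and preincubated for 45 min. They were then given antibiotic for up to 24 h, lysed in 0.1% Triton X-100, and plated in triplicate. Results are CFU/well, means ± SE of three experiments.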

Listeria monocytogenes [5] = experiment: Antibacterial activity against extracellular Listeria monocytogenes EGDe assessed as reduction in bacterial count at eight times of MIC after 24 hrs by time-kill study; assay type: functional, organism-based; method in brief: as §1
Listeria monocytogenes [6] = experiment: Antibacterial activity against extracellular Listeria monocytogenes EGDe at MIC by time-kill study; assay type: functional, organism-based; method in brief: as §1
Listeria monocytogenes [7] = experiment: Antibacterial activity against extracellular Listeria monocytogenes EGDe assessed as reduction in bacterial count at four times of MIC after 6 hrs by time-kill study; assay type: functional; method in brief: as §1
Listeria monocytogenes [8] = experiment: Antibacterial activity against extracellular Listeria monocytogenes EGDe assessed as reduction in bacterial count at eight times of MIC after 6 hrs by time-kill study; assay type: functional; method in brief: as §1
Listeria monocytogenes [9] = experiment: Antibacterial activity against intracellular Listeria monocytogenes EGDe infected in bone marrow-derived BALB/c mouse macrophage assessed as prevention of bacterial release and spread of infection by preventing macrophage lysis after 24 hrs; assay type: functional, organism-based
Listeria monocytogenes [10] = experiment: Antibacterial activity against intracellular Listeria monocytogenes EGDe infected in bone marrow-derived BALB/c mouse macrophage assessed as changes in morphology of intracellular bacteria observed to be ghostly, chained, and elongated at >= MIC after 48 hrs by microscopy; assay type: functional, organism-based
Listeria monocytogenes [11] = experiment: Antibacterial activity against extracellular Listeria monocytogenes EGDe at 400 times of MIC by time-kill study; assay type: functional, organism-based; method in brief: as §1
Listeria monocytogenes [12] = experiment: Antibacterial activity against intracellular Listeria monocytogenes EGDe infected in bone marrow-derived BALB/c mouse macrophage assessed as reduction in the number of infected macrophages after 3 hrs; assay type: functional, organism-based
Method in brief: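 Infected BALB/c bone marrow macrophages were stained with May-Grunwald-Giemsa and examined microscopically to determine the infection rate. Observations were made at 3, 6 and 24 h of exposure to antibiotic at 1x MIC or Cmax, or with no antibiotic.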

Q: With `COc1c(N2C[C@@H]3CCCN[C@@H]3C2)c(F)cc2c(=O)c(C(=O)O)cn(C3CC3)c12` [MOXIFLOXACIN] as the compound, how does the Activity (Listeria monocytogenes [1]) read?
A: Its Activity is “Active”.

Q: And the Activity (Listeria monocytogenes [2])?
A: Its Activity is “Active”.

Q: What about the Activity (Listeria monocytogenes [3]) of the same compound?
A: Its Activity is “Active”.

Q: What about the Activity (Listeria monocytogenes [4]) of the same compound?
A: Its Activity is “Active”.

Q: What about the Activity (Listeria monocytogenes [5]) of the same compound?
A: The Activity was “Active”.

Q: What about the Activity (Listeria monocytogenes [6]) of the same compound?
A: The Activity was “inactive”.

Q: What about the log10CFU/ml (Listeria monocytogenes [7]) of the same compound?
A: The log10CFU/ml was 3.

Q: And the log10CFU/ml (Listeria monocytogenes [8])?
A: The log10CFU/ml was 3.

Q: And the Activity (Listeria monocytogenes [9])?
A: The Activity was “Active”.

Q: And the Activity (Listeria monocytogenes [10])?
A: Its Activity is “Active”.

Q: Which Activity (Listeria monocytogenes [11]) does the source give for `CC1(C)S[C@@H]2[C@H](NC(=O)[C@H](N)c3ccc(O)cc3)C(=O)N2[C@H]1C(=O)O` here?
A: The Activity was “Active”.

Q: What about the Activity (Listeria monocytogenes [2]) of the same compound?
A: The Activity was “inactive”.

Q: And the Activity (Listeria monocytogenes [3])?
A: The Activity was “Active”.

Q: And the Activity (Listeria monocytogenes [4])?
A: Its Activity is “inactive”.

Q: And the Activity (Listeria monocytogenes [12])?
A: Its Activity is “inactive”.

Q: And the Activity (Listeria monocytogenes [6])?
A: Its Activity is “inactive”.

Q: What about the Activity (Listeria monocytogenes [9]) of the same compound?
A: Its Activity is “inactive”.
